Molecules are shown by their SMILES. pIC50: −log10 of the molar value.

Series [1] deals with T1, ADP-ribosyl cyclase/cyclic ADP-ribose hydrolase 1 (Homo sapiens, UniProt P28907).
T1 sequence (P28907 whole entry): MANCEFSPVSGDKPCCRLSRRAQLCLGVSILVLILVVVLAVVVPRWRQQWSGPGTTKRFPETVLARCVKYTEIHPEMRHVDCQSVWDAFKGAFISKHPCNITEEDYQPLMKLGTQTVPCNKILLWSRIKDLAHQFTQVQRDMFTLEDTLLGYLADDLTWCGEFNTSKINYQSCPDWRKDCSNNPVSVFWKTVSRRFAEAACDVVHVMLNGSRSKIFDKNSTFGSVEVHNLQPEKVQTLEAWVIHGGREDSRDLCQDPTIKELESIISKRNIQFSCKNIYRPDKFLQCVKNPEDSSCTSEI
Kind of series: Drug metabolism assessed as human CD38 catalytic domain-mediated compound hydrolysis at 1 mM using 1 ug/mL CD38 by RP-HPLC method. Format: ADME. Particulars: 1000 µM. In short, it runs like this:
(§1)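 Human CD38 catalytic domain diluted in 20 mM Tris-HCl pH 8 to 4 mg/mL or 1 μg/mL, added to inhibitor (1 mM final) at room temperature; no-enzyme control run in parallel. At time points, aliquots diluted 20-fold in water and analysed by RP-HPLC: isocratic elution, 1 mL/min, ion-pair buffer 0.17% cetrimide and 45% phosphate buffer (pH 6.4) in MeOH, photodiode array detection 210–350 nm.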

Series [2] deals with T1, ADP-ribosyl cyclase/cyclic ADP-ribose hydrolase 1. Briefly: Inhibition of human CD38 catalytic domain assessed as reduction in cADPR hydrolysis incubated for 10 mins by fluorimetric cycling assay.
For series [3] the target is unchanged. Kind of series: Drug metabolism assessed as human CD38 catalytic domain-mediated compound hydrolysis at 1 mM by RP-HPLC method. Type of series: ADME. Particulars: 1000 µM. In short, it runs like this: as §1
For series [4] the target is unchanged. Kind of series: Drug metabolism assessed as human CD38 catalytic domain-mediated compound hydrolysis at 1 mM using 4 mg/mL CD38 by RP-HPLC method. Format: ADME. The conditions noted are these: 1000 µM. The method, boiled down:
as §1

Series [5] is described as follows: Retention time of the compound at 1 mM in presence of human CD38 catalytic domain by RP-HPLC method. Particulars: 1000 µM. Format: physicochemical. In short, it runs like this:
as §1

Series [6] has as its target T1, ADP-ribosyl cyclase/cyclic ADP-ribose hydrolase 1. Kind of series: Drug metabolism assessed as human CD38 catalytic domain-mediated compound hydrolysis by measuring 8-NH2-N9-butyl-IDPR level at 1 mM by RP-HPLC method. Type of series: ADME. The conditions noted are these: 1000 µM. The method, boiled down:
as §1

Series [7] shares this target. Briefly: Drug level assessed as human CD38 catalytic domain-mediated compound formation using 1 mM 8-NH2-N9-butyl-cIDPR by RP-HPLC method. Type of series: ADME. In short, it runs like this:
as §1

The nature of series [8]: Retention time of the compound using 1 mM 8-NH2-N9-butyl-cIDPR in presence of human CD38 catalytic domain by RP-HPLC method. Type of series: physicochemical. In short, it runs like this:
as §1

With `O=c1c2ncn3c2ncn1[C@@H]1O[C@H](COP(=O)(O)OP(=O)(O)OC[C@H]2O[C@@H]3[C@H](O)[C@@H]2O)[C@@H](O)[C@H]1O`, the Drug metabolism entry was “metabolite_notdetected” in series [1], “metabolite_detected” in series [3] and “metabolite_detected” in series [4]. Moreover, in series [2], the pIC50 is 3.56.
As for `Nc1nc2c(=O)n3cnc2n1CCCCOP(=O)(O)OP(=O)(O)OC[C@H]1O[C@@H]3[C@H](O)[C@@H]1O`, in series [5], the Retention_time was 9.1 min. The Drug metabolism result in series [1] is “metabolite_notdetected”; in series [6], “metabolite_detected”; in series [4], “metabolite_detected”.
As to `O=c1c2ncn3c2ncn1[C@@H]1O[C@H](COP(=O)(O)OP(=O)(O)OCCCC3)[C@@H](O)[C@H]1O`, the Drug metabolism result in series [3] is listed as “metabolite_detected”.
On the same count and under the same terms, for `O=c1c2nc(Br)n3c2ncn1[C@@H]1O[C@H](COP(=O)(O)OP(=O)(O)OCCCC3)[C@@H](O)[C@H]1O` the value was “metabolite_detected”.
Regarding `Nc1nc2c(=O)[nH]cnc2n1CCCCOP(=O)(O)OP(=O)(O)OC[C@H]1OC(O)[C@H](O)[C@@H]1O` (some centres not stated), the Drug metabolism result in series [7] is on record as “metabolite_detected”. The Retention_time in series [8] came to 10.6 min.

These data come from ChEMBL document CHEMBL3351721, “Cyclic adenosine 5'-diphosphate ribose analogs without a "southern" ribose inhibit ADP-ribosyl cyclase-hydrolase CD38” (J Med Chem, 2014).
